Screens from PubChem BioAssay.
In the library only some 1.9% were active in any assay of this set; here they are far more common.
M4 antag – CHRM4 antagonism in calcium assay; actives 0.73% (n = 360,000); P08173; CHO-hM4 cells, ACh EC80, Fluo-8 calcium fluorescence; AID 624125; inhibition, % at 3 µM;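 active means inhibition above its plate's cutoff, the mean inhibition of sample wells plus 3 SD, cut at about 27% in these data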
Target sequence (P08173 whole entry, looked up): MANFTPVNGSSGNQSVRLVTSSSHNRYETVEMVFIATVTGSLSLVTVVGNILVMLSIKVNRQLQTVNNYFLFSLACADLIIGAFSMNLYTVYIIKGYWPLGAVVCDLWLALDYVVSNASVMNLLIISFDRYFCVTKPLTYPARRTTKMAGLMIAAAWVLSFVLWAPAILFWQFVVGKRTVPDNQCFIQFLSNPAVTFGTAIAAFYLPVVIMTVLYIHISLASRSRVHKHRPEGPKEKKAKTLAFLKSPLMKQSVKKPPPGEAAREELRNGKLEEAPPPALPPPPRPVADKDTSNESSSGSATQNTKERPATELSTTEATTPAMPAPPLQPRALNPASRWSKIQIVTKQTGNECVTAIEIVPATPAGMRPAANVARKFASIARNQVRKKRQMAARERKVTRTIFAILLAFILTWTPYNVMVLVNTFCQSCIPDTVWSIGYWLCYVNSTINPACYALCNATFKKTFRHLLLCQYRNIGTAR
CHRM4 PAM – potentiates acetylcholine response at human M4 receptor | P08173 | CHO-K1 hM4/Gqi5, Fluo-8 calcium fluorescence, ACh EC20; 0% = ACh EC20, 100% = maximal ACh | activation, % at 3 µM | actives 0.4% (n = 360,000);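 active means activation above its plate's cutoff, the mean activation of sample wells plus 3 SD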
M4 ag – CHRM4 agonism in calcium assay; actives 0.14% (n = 360,000); activation, % at 3 µM; CHO-K1 hM4/Gqi5, Fluo-8 calcium fluorescence; vehicle 0%, full acetylcholine response 100%;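 active means activation above the run mean over all test wells plus 3 SD, cut at about 32% in these data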;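 further: peak over basal fluorescence ratio per well then scaled between controls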
M5 PAM – potentiates acetylcholine response at human M5 receptor. P08912. CHO-K1 hM5, Fluo-8 calcium, ACh EC20 PAM; 0% = ACh EC20, 100% = ACh EC100. activation, % at 3 µM. actives 0.3% (n = 360,000);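 active means activation above the run cutoff, the mean activation of all test compounds plus 3 SD, cut at about 18% in these data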
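Test system: CHO-K1 hM5 cells / Doses: single-point, 3 µM nominal / Times: Post-acetylcholine fluorescence recording 140 s / Technique: Fluo-8 calcium fluorescence / Measure: Max/basal fluorescence ratio as % of EC20–EC100 ACh window / Benchmarks: low control EC20 acetylcholine (0%), high control EC100 acetylcholine (100%) / Replicates: one well per compound, no replicates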
M5 ag – agonists of human muscarinic M5 receptor (CHRM5); CHO-K1 hM5 cells, Fluo-8 calcium fluorescence; 0% DMSO wells, 100% maximal acetylcholine response; activation, % at 3 µM; actives 0.19% (n = 360,000); AID 624037;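 active means activation above the run's mean over test compounds plus 3 SD, cut at about 23% in these data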;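 further: signal is peak over basal fluorescence ratio across the kinetic read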
M5 antag – CHRM5 antagonism in calcium assay. inhibition, % at 3 µM. CHO-hM5 cells, Fluo-8 calcium fluorescence, ACh EC80. actives 0.59% (n = 360,000). P08912;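 active means inhibition above a per-plate cutoff, the mean of that plate's test compounds plus 3 SD, cut at about 27% in these data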
Hits are given with their value; 0 = inactive.

SMILES	M4 antag	CHRM4 PAM	M4 ag	M5 PAM	M5 ag	M5 antag
Cc1ccc(S(=O)(=O)N/N=C/c2ccc(OC3CSC3)cc2)cc1	0	0	42	0	38	0
CC(CC(F)(F)F)N1CCC(n2nccc2NC(=O)CCOc2ccccc2)CC1 (stereo unspecified)	0	0	0	0	0	0
O=C(c1ccc2c(=O)n3c(nc2c1)CCCCC3)N1CCN(C(c2ccccc2)c2ccccc2)CC1	64	0	0	0	0	0
Cc1ccccc1NS(=O)(=O)c1ccc(C(=O)NN2CCCCC2)cc1	0	0	0	0	0	0
O=[N+]([O-])c1ccc2c(c1)C(O)n1nc(-c3ccc(Cl)cc3Cl)nc1S2 (stereo unspecified)	0	0	0	25	0	0
COc1ccc(NC(=O)COc2ccc(N(C)S(=O)(=O)c3ccc(Cl)cc3)cc2)cc1OC	0	0	0	0	0	29
OCC1(Cc2ccccc2)CCN(Cc2ccc(-c3ccco3)cc2)CC1	30	0	0	0	0	0
CCn1c(SCc2ccc(Cl)cc2)nc2nc3c(cc2c1=O)CCCC3	0	28	0	0	0	0
Cc1cccc2sc(N(CCCN(C)C)C(=O)c3ccc(Cl)s3)nc12	0	0	0	0	0	0
CN(C(=O)CSc1nc2[nH]ncc2c(=O)[nH]1)c1ccccc1	0	18	0	0	0	0
NS(=O)(=O)c1ccc(Nc2nc(-c3ccc4ccccc4c3)cs2)cc1	37	0	0	0	0	0
COc1ccc(NC(=O)CN(C)C(=O)c2cccc(S(=O)(=O)N3CCN(c4ccc(F)cc4)CC3)c2)cc1	0	0	0	0	0	30
O=C(Nc1nc2nccc(-c3ccccc3)n2n1)c1ccccc1	100	0	0	0	0	0
CCCc1nc2sc3c(=O)n(N)cnc3c2c2c1CCCC2	0	0	0	21	0	0
COc1ccc(C(=O)Oc2ccc3oc(=O)sc3c2)cc1	57.6	0	0	0	0	0
COc1ccc(CC(N)c2csc(Nc3cccc(OC)n3)n2)cc1 (stereo unspecified)	0	0	0	0	0	0
COC(=O)c1ccc(N2CCOCC2)c(NC(=O)Nc2cccc(OC)c2)c1	0	0	0	0	0	0
CCc1cccc(NC(=O)C2CCN(c3ncnc4sc(C)c(C)c34)CC2)c1	0	0	0	0	0	0
Cc1c(N2C(=O)/C(=C/c3ccc(N(C)C)cc3)N(C)C2=S)c(=O)n(-c2ccccc2)n1C	0	0	0	0	33.6	0
CCOC(=O)C1=NN(c2ccccc2)C2C(=O)N(c3ccccc3OC)C(=O)C12 (stereo unspecified)	0	0	0	0	0	27
CCN1CCC2(CC1)N=C(c1ccc(F)cc1)C(=S)N2C(=O)c1ccc(C(C)(C)C)cc1	0	0	0	0	0	76
O=C(O)c1ccccc1C(=O)c1ccc(N2CCCC2)c([N+](=O)[O-])c1	0	0	0	0	0	0
O=C(COC(=O)c1c(Cl)cccc1Cl)NCC1CCCO1 (stereo unspecified)	0	0	0	0	0	0
COc1ccc(N(CC(=O)NCc2ccc3c(c2)OCO3)C(=O)CCC(=O)Nc2ccccn2)cc1	0	0	0	0	0	0
COc1ccc(N(C(=O)COc2ccccc2OC)S(=O)(=O)c2ccc(C)cc2)cc1	0	26.3	0	0	0	0
SMILES	M4 antag	CHRM4 PAM	M4 ag	M5 PAM	M5 ag	M5 antag
CCN(Cc1cnn(C)c1)C(=O)c1ccc(OC2CCN(S(=O)(=O)N(C)C)CC2)cc1	0	0	0	0	0	0
C(=C\c1ccccc1)/CN1CCN(C(c2cc3ccccc3o2)c2nnnn2-c2ccc3c(c2)OCCO3)CC1 (stereo unspecified)	0	0	0	0	0	42
COC(=O)c1ccc2nc(-c3ccc(F)cc3)c(Cc3cccc(F)c3)n2c1	0	0	0	0	0	36
Cc1occc1C(=O)Nc1c(F)c(F)c(F)c(F)c1F	0	0	0	18.2	0	0
CCOc1cc(/C=C2/SC(=S)N(Cc3ccccc3)C2=O)ccc1O	0	0	0	0	42	0
COc1cccc(C(=O)COC(=O)CCC(=O)c2ccccc2)c1	0	0	0	0	0	0
CN1CCN(C2=Cc3cc(Cl)ccc3Sc3cc(F)ccc32)CC1	50	0	0	0	0	45
CC(C)S(=O)(=O)NC(=O)C1(C)CCN1C(=O)Cc1ccccc1 (stereo unspecified)	0	0	0	0	0	29
CCC(=O)N1CCc2cc(S(=O)(=O)N(C)c3ccc(Br)cc3)ccc21	0	0	0	0	0	0
Cc1cccc(Nc2nnc(SCC(=O)Nc3cccnc3Cl)s2)c1	0	0	0	0	0	0
CCc1cccc(CC)c1C(OC(C)=O)c1cccnc1 (stereo unspecified)	0	0	0	0	0	0
c1ccc(CN2OCC3Cn4c(nc5ccccc54)C32)cc1 (stereo unspecified)	0	0	0	0	0	0
CCOC(=O)C(Cc1ccnnc1)=NO	0	0	0	0	0	0
Cn1nc(C(=O)NCc2ccco2)c2ccccc2c1=O	0	23	0	0	0	0
Cc1ccc(-c2nc3ccc(Br)cn3c2Cc2ccsc2)cc1	0	0	0	0	0	0
O=C(Nc1ccnn1C1CCN(C(=O)c2ccc(C(F)(F)F)cc2)CC1)C1CC1	0	0	0	0	0	0
COC(=O)c1ccccc1NC(=S)N1CCN(c2ccc(OC)cc2)CC1	0	0	0	0	0	0
CCN1/C(=C/c2sc(-c3ccccc3C)c[n+]2C)Sc2ccccc21	0	0	0	0	0	36.9
CC(=O)c1ccc(S(=O)(=O)N(C)CCCC(=O)N(C)Cc2c(F)cccc2Cl)cc1	0	0	0	0	0	0
N#Cc1cn(N2CCCCC2)c(=O)[nH]c1=O	0	0	0	0	0	0
Fc1ccccc1COc1ccc(Br)cc1CNCc1ccncc1	37	0	0	0	0	0
CN(CC(=O)Nc1cccc2ccccc12)C(=O)c1ccc(F)cc1F	0	23	0	0	0	0
O=C(/C=C/c1cccc([N+](=O)[O-])c1)OCC1CCCO1 (stereo unspecified)	0	0	0	0	0	0
Nc1ncnc2c1ncn2[C@@H]1O[C@H](CNS(=O)(=O)CCCCl)[C@@H](O)[C@H]1O	0	0	0	0	0	0
